Assay outcomes from PubChem BioAssay.
This is a sample that favours compounds with a hit; in the whole collection about 1.1% have one here.
FXIa inh 1536 = blocks human coagulation factor XIa protease activity; purified FXIa, Boc-Glu-Ala-Arg-AMC fluorogenic substrate; AID 798; inhibition, % at 5 µM; actives 0.14% (n = 220,000);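 active means inhibition of at least 40%; inactive means inhibition below 40%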;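 further: fluorescence of freed AMC excited at 355 nm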
Target sequence (P03951 19-387 limits assumed): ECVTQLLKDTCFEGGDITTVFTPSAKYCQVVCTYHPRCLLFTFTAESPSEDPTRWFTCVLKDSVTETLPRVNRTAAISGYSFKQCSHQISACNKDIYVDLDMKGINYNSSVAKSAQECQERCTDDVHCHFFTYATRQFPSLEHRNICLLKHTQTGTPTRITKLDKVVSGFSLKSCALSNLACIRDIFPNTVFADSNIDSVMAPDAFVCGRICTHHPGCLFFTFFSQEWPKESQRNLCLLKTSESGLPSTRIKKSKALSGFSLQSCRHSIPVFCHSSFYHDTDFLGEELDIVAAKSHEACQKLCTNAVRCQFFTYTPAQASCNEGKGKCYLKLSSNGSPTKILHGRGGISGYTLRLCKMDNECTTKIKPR
Target sequence (P03951 388-625 limits assumed): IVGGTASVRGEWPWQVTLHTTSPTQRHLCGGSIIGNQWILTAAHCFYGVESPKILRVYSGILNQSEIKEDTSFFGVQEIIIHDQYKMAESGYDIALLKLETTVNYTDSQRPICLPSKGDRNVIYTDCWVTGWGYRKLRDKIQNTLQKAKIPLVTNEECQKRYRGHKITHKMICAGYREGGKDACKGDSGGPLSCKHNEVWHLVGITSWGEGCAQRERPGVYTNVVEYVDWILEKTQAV
KLK5 inh = inhibitors of human kallikrein 5 | Q9Y337 | recombinant hK5, fluorogenic AMC substrate cleavage | inhibition, % at 5 µM | actives 0.59% (n = 210,000) | AID 873;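 active means inhibition of 40% or more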
thrombin 1536 = inhibitors of human thrombin | P00734 | alpha-thrombin, Boc-VPR-AMC fluorogenic substrate cleavage | inhibition, % at 5 µM | actives 0.26% (n = 220,000) | AID 1046;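 active means inhibition at or above 40%; inactive means inhibition below 40%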
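Test system: human alpha-thrombin protein / Dosing: one concentration per compound, 5 µM, with 0.2% DMSO / Medium: pH 7.5 Tris-saline with Tween 20 / Benchmarks: no-compound enzyme wells and no-enzyme blanks / Read-out basis: percent inhibition of thrombin substrate cleavage / Timing: reaction at room temperature / Measured by: fluorescence, ex 355 nm, em 460 nm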
Furin inhibitor = inhibitors of human furin; purified furin, fluorogenic substrate cleavage; inhibition, % at 20 µM or 30 µM; AID 463115; actives 0.061% (n = 220,000); P09958; in the data active means inhibition above about 25%
FXIIa inh = inhibitors of human coagulation factor XIIa. P00748. purified FXIIa, Boc-QGR-AMC fluorogenic substrate, 2 h. inhibition, % at 5 µM. actives 0.3% (n = 220,000); in the data active means inhibition above about 40%
Hits are given with their value; n = inactive; x = no result given.

SMILES	FXIa inh 1536	KLK5 inh	thrombin 1536	Furin inhibitor	FXIIa inh
Cc1cc(/C=C\c2ccccc2)nc2ccccc12	n	50	n	n	n
O=C1NC2(CCCCC2)NN1c1ccccc1	n	n	48	n	n
O=C(CBr)N1CCc2ccccc2C(c2ccccc2)C1 (stereo not given)	n	n	n	n	n
CC/C=C/C(=O)N1CC2(CC(c3cccc(NC(=O)CCCCC)c3)=NO2)C[C@H]1C(N)=O (stereo not given in full)	42.4	n	n	n	n
CN(C)c1ccc(C(=S)N2CCOCC2)cc1	n	n	n	n	45
CCn1cnc2cc([N+](=O)[O-])ccc21	n	n	x	n	n
O=C(O)c1ccc(NCc2nc3ccccc3n2Cc2ccccc2)cc1	n	n	n	n	101.4
COc1ccccc1C(=O)C1CCCN(C(=O)c2cc(CC(C)C)nc(C)n2)C1 (stereo not given)	n	x	n	n	n
C/C(=N\NC(=O)CN1CCOCC1)C(C)(C)C	n	n	n	n	n
CNCCCOc1cc(C)cc(C)c1C	n	n	n	n	n
CN1CCN(C(CNS(=O)(=O)c2ccc(Cl)cc2)c2cccnc2)CC1 (stereo not given)	n	42	n	n	n
COc1ccc(-n2ncc3c(NCc4ccco4)ncnc32)cc1	n	n	n	n	n
CCCCn1nc(CC(=O)O)c2ccccc2c1=O	n	n	n	n	n
Cc1cc(NC(=S)N(CCCN2CCOCC2)Cc2ccco2)ccc1Cl	n	n	n	n	n
O=C(NNc1ccc(Cl)cc1)c1sccc1Cl	n	n	n	n	n
O=CNC(Cc1ccccc1)C(=O)O (stereo not given)	n	n	n	n	n
O=Cc1c[nH]c2ccc(S(=O)(=O)N3CCOCC3)cc12	n	n	n	n	n
C=CCn1c(SCC(=O)Nc2cccnc2Cl)nnc1-c1ccc(Cl)cc1	n	n	n	n	41.0
O=C(Cc1ccccc1[N+](=O)[O-])Nc1ccccc1C(=O)N1CCCC1	n	n	n	n	85
CN1C(=O)/C(=N/OC(=O)c2ccccc2)c2ccccc21	47.1	n	46.3	n	53.4
O=C(N/N=C\c1cccc([N+](=O)[O-])c1O)C1COc2ccccc2O1 (stereo not given)	n	55	n	n	n
CCn1c(SCC(=O)NCc2cccs2)nnc1-c1cccs1	n	n	n	n	n
CCCN1CCC(NCc2cn(C)nc2-c2ccc(Oc3ccccc3)cc2)CC1	n	45	n	n	n
CC(=O)NN1C(=O)/C(=C\c2ccc(O)cc2)SC1=S	n	n	n	n	n
CCn1c(CNc2ccc(C(=O)O)cc2)nc2ccccc21	n	n	n	n	n
SMILES	FXIa inh 1536	KLK5 inh	thrombin 1536	Furin inhibitor	FXIIa inh
CC(=O)Nc1ccc(C(=O)Nc2ccc3c(c2)OCO3)cc1	n	41	n	n	n
O=C(CCCCl)Oc1ccc2cc(-c3ccc4ccccc4n3)c(=O)oc2c1	n	n	n	n	n
CCO[C@@H]1OC(C(=O)N2CCCCCCC2)=C[C@H](c2ccc(C(F)(F)F)cc2)[C@H]1CCCO	n	n	n	n	n
CCN1/C(=C/c2ccc3cccc(C)c3[n+]2CC)Sc2ccccc21	n	50.7	n	n	n
CCOc1cc(S(=O)(=O)NCCc2ccc(OC)c(OC)c2)c(OCC)cc1-n1cnnn1	n	n	n	n	n
Cc1onc(NC(=O)CSCC(=O)O)c1Br	n	n	n	n	n
COc1cccc(NC(=O)Nc2ccccc2SC)c1	n	n	n	n	102
CCn1c(SCC(=O)Nc2nccs2)nnc1-c1ccccc1	n	40.7	n	n	n
COCCNC(=O)Cn1nc(C(F)(F)F)cc1C	n	44	104	n	n
CCC(=O)n1nc(-c2ccc(OC)cc2)nc1SC	n	n	n	n	n
Cc1cc(C)n(CC2CC(=O)N(c3ccc(Cl)c(Cl)c3)C2=O)n1 (stereo not given)	n	53.8	n	n	n
CCC(C)[C@H](NC(=O)Nc1ccc(C(C)=O)cc1)C(=O)OC (stereo not given in full)	n	n	n	n	43.8
O=C(O)C1C2CCC(O2)C1C(=O)Nc1ccc(O)cc1 (stereo not given)	n	n	n	n	n
C=COC(=O)c1sc2nc(C)cc(C)c2c1N	n	n	n	n	n
CN(Cc1ccno1)Cc1cn(Cc2ccccc2)nc1-c1ccc2c(c1)OCO2	n	n	n	n	n
CC1(C)CC(=O)C=C(NNC(=O)c2ccccc2O)C1	n	n	n	n	60
CCOc1ccc(N(Cc2ccccc2F)C2=NC3CS(=O)(=O)CC3S2)cc1 (stereo not given)	n	44.7	n	n	n
O=S(=O)(c1ccccc1)N1CCN(c2nnnn2-c2ccccc2)CC1	n	63	n	n	n
COc1ccc(C(=O)NNC2=CC(=O)CC(C)(C)C2)cc1	n	49	n	n	n
O=C(NCc1ccco1)c1scc2c1OCCO2	n	n	n	n	42.9
CCn1c(SCC(=O)Nc2cc(C)on2)nnc1-c1ccccc1	n	n	n	n	n
O=C(Nc1cccc(F)c1)C1CCN(C(=O)c2ccccc2Cl)CC1	n	45.7	n	n	n
O=C1CC(N2CCN(c3nc4ccccc4s3)CC2)C(=O)N1Cc1cccs1 (stereo not given)	n	n	n	n	n
S=C1NCN(C2CCCCC2)CN1c1ccccc1	n	n	n	n	n
COC1CCCN(Cc2cn(C)nc2-c2ccc(Oc3ccccc3)cc2)C1 (stereo not given)	n	x	n	n	n
SMILES	FXIa inh 1536	KLK5 inh	thrombin 1536	Furin inhibitor	FXIIa inh
COc1ccc(-n2c(O)c(C=Nc3ccccc3)c3ccccc3c2=O)cc1	n	n	40.2	n	n
C=CCNC(=O)NC(=O)COC(=O)/C=C/c1cccc([N+](=O)[O-])c1	n	n	n	n	n
COc1ccc(-c2ccc(-c3noc(-c4cccc(OC)c4)n3)c(OC)n2)cc1	n	60	n	n	n
O=C(c1cc(-c2ccccc2)nc2ccccc12)N1CCc2ccccc2C1	n	n	n	n	n
Cc1ccc2c(c1)C(O)(CC(=O)c1ccc3c(c1)OCO3)C(=O)N2 (stereo not given)	n	n	n	n	n
O=C(N/N=C/c1cccc([N+](=O)[O-])c1)C1COc2ccccc2O1 (stereo not given)	n	n	n	n	n
O=C1OCC(c2ccccc2)=C1c1ccc(S(=O)(=O)N2CCOCC2)s1	n	n	n	n	n
Cc1onc(-c2ccccc2)c1C(=O)NCc1ccco1	n	n	n	n	n
O=C(CCCn1c(=S)[nH]c2cc3c(cc2c1=O)OCO3)N1CCN(c2ccccc2)CC1	n	130	n	n	n
CCOC(=O)NC(=O)CSc1nnnn1-c1ccccc1	n	n	n	38	n
Cc1sc2c(c1C)C(=O)NC(c1cccc(O)c1)N2 (stereo not given)	40	n	n	n	n
